Activity calls are given as the source filed them. The calls are words filed in the database; no cut-off is given here. Bounds are passed on as bounds.

The Kd is the concentration at which binding is half-saturated.

The target in one data set is T1, Estrogen receptor (Homo sapiens, UniProt P03372).
T1 sequence (P03372 whole entry): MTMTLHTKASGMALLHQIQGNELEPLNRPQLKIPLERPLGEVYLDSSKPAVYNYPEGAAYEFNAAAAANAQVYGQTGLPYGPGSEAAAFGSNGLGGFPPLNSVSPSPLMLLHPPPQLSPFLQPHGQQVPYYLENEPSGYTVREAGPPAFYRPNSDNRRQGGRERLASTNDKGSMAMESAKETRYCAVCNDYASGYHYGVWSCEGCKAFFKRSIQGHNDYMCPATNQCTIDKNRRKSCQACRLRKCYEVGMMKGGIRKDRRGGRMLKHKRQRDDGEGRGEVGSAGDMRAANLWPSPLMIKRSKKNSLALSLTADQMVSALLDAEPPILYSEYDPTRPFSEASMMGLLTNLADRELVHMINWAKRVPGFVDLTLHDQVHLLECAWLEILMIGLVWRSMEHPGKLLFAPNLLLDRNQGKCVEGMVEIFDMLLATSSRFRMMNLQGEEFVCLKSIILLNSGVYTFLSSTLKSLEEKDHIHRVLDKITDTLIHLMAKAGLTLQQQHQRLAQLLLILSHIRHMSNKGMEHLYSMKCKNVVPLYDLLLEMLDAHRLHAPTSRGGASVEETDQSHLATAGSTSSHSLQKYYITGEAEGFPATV
In words: Binding affinity to recombinant human GFP-fused ERalpha LBD (301 to 553 residues) expressed in Escherichia coli BL21(DE3) after 40 mins in presence of 17beta-estradiol by fluorescence polarization assay. In general terms: Fluorescence polarisation rises when a labelled molecule tumbles more slowly, as on binding a larger partner.

A short description of data set [1]: Drug uptake in human MCF7 cells assessed per million cells at 5 uM after 3 hrs by FACS analysis. The format is ADME, cell-based. The following applies: mcf7, 3 h. In short, it runs like this: (§1)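 Adherent cells seeded overnight, then exposed to 5 μM FITC-labelled peptide or DMSO in FBS-free medium, 3 h, 37 °C. After PBS washes (three), about 10000 cells per sample analysed by flow cytometry; mean cellular fluorescence intensity calculated. More than two independent experiments, SEM.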
In general terms: Flow cytometry measures light scatter and fluorescence of single cells or particles in a stream.

The species named for data set [2] is Homo sapiens. The data set can be described thus: Selectivity ratio of Kd for recombinant human GST-tagged VDR LBD (156 to 453 residues) to Kd for recombinant human ERalpha LBD (301 to 553 residues). In short, it runs like this: (§2)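 Ratio of KD values, each from fluorescence polarization of 10 nM FITC-peptide titrated with the respective LBD after 40 min in the dark at 298 K, with the matching ligand in buffer (10 μM 17β-estradiol, progesterone or vitamin D3).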

A further data set concerns the target Estrogen receptor beta (Homo sapiens, UniProt Q92731). The data set can be described thus: Binding affinity to recombinant human GFP-fused ERbeta LBD (259 to 498 residues) expressed in Escherichia coli BL21(DE3) after 40 mins in presence of 17beta-estradiol by fluorescence polarization assay. In short, it runs like this: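 FITC-labelled peptide at 10 nM final, titrated with increasing purified LBD (ERβ LBD carrying C334S, C369S, C481S) in 20 mM Tris-HCl pH 8.0, 150 mM NaCl, 5% glycerol, 1 mM TCEP with 10 μM 17β-estradiol. Incubated 40 min in the dark, polarization read at 298 K (ex 480/em 535 nm). KD from nonlinear regression of polarization versus protein concentration.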

The species named for data set [3] is Homo sapiens. The data set can be described thus: Selectivity ratio of Kd for recombinant human GST-tagged PGR LBD ([…] residues) to Kd for recombinant human ERalpha LBD (301 to 553 residues). Summed up:
as §2

Data set [4] can be described thus: Drug uptake in human U2OS cells assessed per million cells at 5 uM after 3 hrs by FACS analysis. The format is ADME, cell-based. Summed up:
as §1

Data set [5] in a line: Drug uptake in human MCF7 cell nucleus at 5 uM after 3 hrs in presence of 10 nM E2 by DAPI-staining based confocal laser scanning microscopic analysis.
Data set [6] has as its target T2, Estrogen receptor (Homo sapiens) (UniProt P03372).
T2 sequence (whole entry): T1 sequence (P03372 whole entry)
In words: Binding affinity to recombinant human GFP-fused ERalpha LBD (301 to 553 residues) expressed in Escherichia coli BL21(DE3) in presence of 17beta-estradiol by ITC. In short, it runs like this: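 ITC at 25 °C. 2 μL injections of 50 μM peptide into 5 μM ERα LBD in 50 mM Tris pH 8.0, 150 mM NaCl, 1 mM TCEP, 0.1 mM 17β-estradiol. Binding isotherm fitted for affinity.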
A general note: In ITC the heat of successive injections is recorded.

Data set [7] is filed under the species Homo sapiens. The data set can be described thus: Selectivity ratio of Kd for recombinant human ERbeta LBD (259 to 498 residues) to Kd for recombinant human ERalpha LBD (301 to 553 residues). In short, it runs like this: as §2
The target in data set [8] is T2, Estrogen receptor (Homo sapiens). In words: Binding affinity to recombinant human GFP-fused ERalpha LBD (301 to 553 residues) expressed in Escherichia coli BL21(DE3) in presence of ERalpha inhibitor 4-hydroxytamoxifen by ITC. In short, it runs like this:
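ITC at 25 °C. 50 μM peptide injected in 2 μL steps into 5 μM ERα LBD in 50 mM Tris pH 8.0, 150 mM NaCl, 1 mM TCEP containing 0.1 mM 4-hydroxytamoxifen instead of estradiol. Isotherm fitted.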

The target of another data set is T3, Vitamin D3 receptor (Homo sapiens, UniProt P11473).
T3 sequence (P11473 whole entry): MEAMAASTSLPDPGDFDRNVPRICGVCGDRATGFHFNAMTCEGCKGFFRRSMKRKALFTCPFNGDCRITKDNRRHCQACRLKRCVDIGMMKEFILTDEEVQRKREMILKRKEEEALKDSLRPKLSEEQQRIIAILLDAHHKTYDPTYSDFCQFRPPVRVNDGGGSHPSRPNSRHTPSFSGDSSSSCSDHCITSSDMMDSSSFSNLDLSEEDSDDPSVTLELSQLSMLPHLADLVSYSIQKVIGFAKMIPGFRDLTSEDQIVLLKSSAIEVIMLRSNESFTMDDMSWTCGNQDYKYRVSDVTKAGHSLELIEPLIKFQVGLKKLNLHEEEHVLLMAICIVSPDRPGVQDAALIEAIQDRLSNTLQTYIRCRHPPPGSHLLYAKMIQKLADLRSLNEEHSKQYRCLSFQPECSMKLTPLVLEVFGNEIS
The data set can be described thus: Binding affinity to recombinant human GST-tagged VDR LBD (156 to 453 residues) expressed in Echerichia coli BL21 star (DE3) after 40 mins in presence of vitamin D3 by fluorescence polarization assay. In short, it runs like this: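 GST-VDR LBD titrated into 10 nM final FITC-labelled peptide in 20 mM Tris-HCl pH 8.0, 150 mM NaCl, 5% glycerol, 1 mM TCEP containing 10 μM vitamin D3. 40 min dark incubation, polarization at 298 K (ex 480/em 535 nm). KD by nonlinear regression.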

Sequence of Estrogen receptor beta (Q92731 whole entry, the tested form may be a part): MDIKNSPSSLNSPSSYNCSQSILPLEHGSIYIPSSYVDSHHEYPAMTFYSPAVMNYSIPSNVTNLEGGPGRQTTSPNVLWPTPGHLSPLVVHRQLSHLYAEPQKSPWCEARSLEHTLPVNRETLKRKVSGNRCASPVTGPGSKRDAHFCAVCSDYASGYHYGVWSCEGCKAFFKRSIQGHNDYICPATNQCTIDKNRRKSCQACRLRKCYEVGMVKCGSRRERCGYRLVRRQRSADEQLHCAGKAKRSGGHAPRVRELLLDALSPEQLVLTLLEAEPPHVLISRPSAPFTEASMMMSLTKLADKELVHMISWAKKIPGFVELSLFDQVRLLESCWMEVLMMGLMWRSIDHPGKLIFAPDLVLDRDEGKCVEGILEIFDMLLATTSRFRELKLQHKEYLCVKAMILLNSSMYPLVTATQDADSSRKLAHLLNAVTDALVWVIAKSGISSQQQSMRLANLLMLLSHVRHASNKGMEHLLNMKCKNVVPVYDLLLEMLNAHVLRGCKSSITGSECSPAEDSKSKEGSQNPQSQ

Turning to `CC[C@H](C)[C@@H]1NC(=O)C[C@H](NC(=O)[C@H](CCCNC(=N)N)NC(=O)CCNC(=S)Nc2ccc3c(c2)C(=O)OC32c3ccc(O)cc3Oc3cc(O)ccc32)C(=O)NCC(C(=O)N[C@@H](CCCNC(=N)N)C(=O)NC(CC(C)(C)C)C(=O)NC(CC(C)(C)C)C(=O)N[C@@H](CCC(N)=O)C(N)=O)NC(=O)C(CC(C)(C)C)NC1=O` (stereo partly specified), the Kd on Estrogen receptor was 67 nM; at Estrogen receptor beta it was 297 nM; at Vitamin D3 receptor it was greater than 2000 nM. In addition, the Drug uptake entry in [1], in data set [4] and in data set [5] was “Active” in each case. Further, the Selectivity ratio in the data set filed under Homo sapiens [2] is greater than 30; in the data set listed under Homo sapiens [3], 3.7; in the data set filed under Homo sapiens [7], 4.4. In [6], the outcome was Active. Moreover, in data set [8], the result was inactive.

Source of the values: ChEMBL document CHEMBL4017549, “Structural Basis of Inhibition of ERα-Coactivator Interaction by High-Affinity N-Terminus Isoaspartic Acid Tethered Helical Peptides” (J Med Chem, 2017).
